From publication PMC12423902 (ACS Omega, 2025)
Like-named read-outs stand apart in the source and are kept apart here.

Experiments:
FASN [1] = target: T1, FASN (Gallus gallus, UniProt P12276); test: FASN overall reaction inhibition; type: biochemical, chicken
How it was run: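 Overall reaction of purified chicken liver FASN at 37 °C, read as initial rate of NADPH absorbance loss at 340 nm. The test compound was added before the last substrate, which started the reaction; DMSO was below 0.5% (v/v). Relative activity was Ai/A0 × 100%. IC50 came from a plot of relative activity versus concentration. Single-point data at 10.0 μM are mean ± SD, n = 3 independent experiments.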

FASN [2] = target: T1, FASN; conditions: read-out: IC50, FASN inhibition; literature value; ref number not given; cited from earlier work
[3] = target: FASN KR domain (β-ketoacyl reduction) (Gallus gallus, UniProt P12276); test: β-ketoacyl reduction partial reaction of FASN; type: biochemical, chicken; conditions: 10.0 μM phloretin
Sequence of FASN KR domain (β-ketoacyl reduction) (P12276 2-2512 limits assumed): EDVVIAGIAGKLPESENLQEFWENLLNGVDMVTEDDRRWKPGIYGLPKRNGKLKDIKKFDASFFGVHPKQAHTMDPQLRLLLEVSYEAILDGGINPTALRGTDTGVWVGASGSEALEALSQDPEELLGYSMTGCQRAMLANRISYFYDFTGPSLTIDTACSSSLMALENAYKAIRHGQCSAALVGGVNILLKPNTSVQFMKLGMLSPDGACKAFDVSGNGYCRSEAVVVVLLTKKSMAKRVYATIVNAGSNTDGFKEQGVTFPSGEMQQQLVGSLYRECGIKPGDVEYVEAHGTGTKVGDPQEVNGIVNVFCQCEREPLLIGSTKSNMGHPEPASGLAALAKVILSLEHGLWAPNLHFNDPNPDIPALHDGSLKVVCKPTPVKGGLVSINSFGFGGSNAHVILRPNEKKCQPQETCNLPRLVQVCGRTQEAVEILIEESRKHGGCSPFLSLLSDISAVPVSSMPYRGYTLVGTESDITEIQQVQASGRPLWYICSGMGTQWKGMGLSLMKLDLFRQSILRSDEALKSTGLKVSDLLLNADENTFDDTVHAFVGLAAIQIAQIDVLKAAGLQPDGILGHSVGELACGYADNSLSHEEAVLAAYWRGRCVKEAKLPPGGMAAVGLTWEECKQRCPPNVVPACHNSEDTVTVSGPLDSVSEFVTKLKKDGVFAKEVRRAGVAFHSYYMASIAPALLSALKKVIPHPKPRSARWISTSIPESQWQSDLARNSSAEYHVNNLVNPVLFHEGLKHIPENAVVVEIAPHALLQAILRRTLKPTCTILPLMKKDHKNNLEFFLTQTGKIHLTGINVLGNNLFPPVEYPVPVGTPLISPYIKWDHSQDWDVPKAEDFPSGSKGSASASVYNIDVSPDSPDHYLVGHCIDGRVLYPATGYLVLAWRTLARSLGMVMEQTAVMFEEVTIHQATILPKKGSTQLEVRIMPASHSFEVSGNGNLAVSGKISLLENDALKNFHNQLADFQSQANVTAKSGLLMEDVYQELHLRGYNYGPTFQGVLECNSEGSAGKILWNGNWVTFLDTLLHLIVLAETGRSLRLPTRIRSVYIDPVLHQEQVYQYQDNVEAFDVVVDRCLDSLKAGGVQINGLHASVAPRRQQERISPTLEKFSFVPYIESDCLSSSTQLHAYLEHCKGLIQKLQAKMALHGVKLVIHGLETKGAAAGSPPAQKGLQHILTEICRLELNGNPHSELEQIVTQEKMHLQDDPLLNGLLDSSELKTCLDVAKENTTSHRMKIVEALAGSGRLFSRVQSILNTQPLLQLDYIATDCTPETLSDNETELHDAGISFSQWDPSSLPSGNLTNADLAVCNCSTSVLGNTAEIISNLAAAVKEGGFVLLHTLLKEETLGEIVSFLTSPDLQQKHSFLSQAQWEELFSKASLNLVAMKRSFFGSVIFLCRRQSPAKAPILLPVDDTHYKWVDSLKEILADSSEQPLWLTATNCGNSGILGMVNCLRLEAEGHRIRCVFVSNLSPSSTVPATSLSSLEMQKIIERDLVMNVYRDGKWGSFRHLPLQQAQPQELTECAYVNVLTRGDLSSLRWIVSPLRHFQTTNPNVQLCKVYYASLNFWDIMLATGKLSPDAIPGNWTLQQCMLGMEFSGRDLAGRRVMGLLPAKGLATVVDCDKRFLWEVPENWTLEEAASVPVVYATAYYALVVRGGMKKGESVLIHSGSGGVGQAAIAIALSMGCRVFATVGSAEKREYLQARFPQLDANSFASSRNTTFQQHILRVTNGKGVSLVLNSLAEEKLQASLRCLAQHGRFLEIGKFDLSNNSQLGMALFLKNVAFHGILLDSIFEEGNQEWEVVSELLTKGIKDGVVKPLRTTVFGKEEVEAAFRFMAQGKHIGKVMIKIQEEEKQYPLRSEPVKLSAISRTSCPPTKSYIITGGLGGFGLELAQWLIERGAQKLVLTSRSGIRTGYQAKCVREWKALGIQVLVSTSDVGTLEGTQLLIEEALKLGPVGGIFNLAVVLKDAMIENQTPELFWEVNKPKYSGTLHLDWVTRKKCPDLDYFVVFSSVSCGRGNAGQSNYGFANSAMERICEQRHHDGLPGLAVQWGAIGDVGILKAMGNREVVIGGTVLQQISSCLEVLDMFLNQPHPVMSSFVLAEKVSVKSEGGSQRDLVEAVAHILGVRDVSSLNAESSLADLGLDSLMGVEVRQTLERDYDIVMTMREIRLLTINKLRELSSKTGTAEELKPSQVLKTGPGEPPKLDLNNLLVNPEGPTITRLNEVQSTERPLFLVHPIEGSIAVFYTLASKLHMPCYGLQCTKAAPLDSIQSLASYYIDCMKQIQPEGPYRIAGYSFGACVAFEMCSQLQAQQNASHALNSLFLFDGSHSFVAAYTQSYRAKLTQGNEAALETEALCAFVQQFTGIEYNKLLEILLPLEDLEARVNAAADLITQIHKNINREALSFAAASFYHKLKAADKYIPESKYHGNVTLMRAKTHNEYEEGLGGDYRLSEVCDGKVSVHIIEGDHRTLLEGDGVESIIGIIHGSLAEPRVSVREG
How it was run: (§1)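 Chicken liver FASN was purified by two-step ammonium sulfate precipitation, DEAE-cellulose and Blue-Sepharose chromatography, and stored at −70 °C. Partial reactions (β-ketoacyl reduction, enoyl reduction, AcAc-CoA reduction) were run at 37 °C after 10 min equilibration. The test compound was at 10.0 μM, with DMSO below 0.5% (v/v). Initial velocity came from the NADPH decrease at 340 nm. Relative activity was Ai/A0 × 100%, given as mean ± SD of three independent experiments.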

[4] = target: FASN ER domain (enoyl reduction) (Gallus gallus, UniProt P12276); test: enoyl reduction partial reaction of FASN; type: biochemical, chicken; conditions: 10.0 μM phloretin
Sequence of FASN ER domain (enoyl reduction) (P12276 2-2512 limits assumed): as above
How it was run: as §1

[5] = target: FASN (MAT, KR, DH, ER domains and ACP; AcAc-CoA reaction) (Gallus gallus, UniProt P12276); test: AcAc-CoA reduction reaction of FASN; type: biochemical, chicken; conditions: 10.0 μM phloretin
Sequence of FASN (MAT, KR, DH, ER domains and ACP; AcAc-CoA reaction) (P12276 2-2512 limits assumed): as above
How it was run: as §1

FASN [6] = target: T1, FASN; test: time-dependent; type: biochemical, chicken
How it was run: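 FASN was incubated at 25 °C with various test compound concentrations. Aliquots taken at set intervals were assayed for residual overall activity. kobs came from ln(At/A0) = −kobs·t. For substrate protection, Ac-CoA, Mal-CoA or NADPH (10 μM each) was present during inactivation, compared with no substrate. In a separate series, FASN (0.60 μM) was preincubated with 6.6 μM test compound plus rising Ac-CoA, and 1/kobs was plotted against Ac-CoA.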

FASN KR domain = FASN KR domain (Gallus gallus, UniProt P12276); test: time-dependent inhibition of the KR domain; type: biochemical, chicken
FASN [7] = target: T1, FASN; test: enzyme kinetics study; type: biochemical, chicken; conditions: for Ki: Inhibition constant K is
How it was run: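 Purified chicken FASN, overall reaction at 340 nm (NADPH). One substrate was varied with the others fixed. Ac-CoA varied with Mal-CoA 10 μM and NADPH 35 μM, test compound 0–5.86 μM. Mal-CoA varied with Ac-CoA 3 μM and NADPH 35 μM, test compound 0–6.88 μM. NADPH varied with Ac-CoA 3 μM and Mal-CoA 10 μM, test compound 0–9.12 μM. Lineweaver–Burk plots; Kis/Kii from secondary plots; points are means of 2–5 experiments.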

MDA-MB-231 = test: cell viability assay; type: cell-based; conditions: Homo sapiens, MDA-MB-231, 24 h, read-out: IC50, cell viability
How it was run: (§2)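 Cells were grown in DMEM with 10% FBS at 37 °C and 5% CO2. They were seeded at 1 × 10^6 cells/mL and allowed to attach overnight before treatment. Medium was then replaced with drug-free medium containing CCK-8 reagent, incubated 1 h at 37 °C, and read at 450 nm. Six replicates were run on three separate occasions.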

MCF-7 = test: cell viability assay; type: cell-based; conditions: Homo sapiens, MCF7, 24 h, read-out: IC50, cell viability
How it was run: as §2

[8] = tested on: FASN expression in MDA-MB-231 and MCF-7 cells; test: Western blot analysis of FASN expression in breast cancer cells; type: cell-based, human; conditions: 60–90 μM, 24 h, both cell lines
How it was run: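 Cells in DMEM/10% FBS were treated 24 h with test compound, washed with PBS, lysed in RIPA and sonicated. Protein was measured by BCA, and 20 μg per lane was run on 8% SDS-PAGE and transferred to PVDF. Membranes were blocked in 5% milk, probed overnight at 4 °C with rabbit monoclonal anti-FASN and anti-β-actin, then an HRP anti-rabbit secondary. Detection was by ECL, with densitometry normalized to β-actin; mean ± SD, n = 3.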

[9] = target: intracellular FASN in breast cancer cells (MDA-MB-231, MCF-7) (Homo sapiens, UniProt P49327); test: intracellular FASN activity assay; type: cell-based
Sequence of intracellular FASN in breast cancer cells (MDA-MB-231, MCF-7) (P49327 whole entry): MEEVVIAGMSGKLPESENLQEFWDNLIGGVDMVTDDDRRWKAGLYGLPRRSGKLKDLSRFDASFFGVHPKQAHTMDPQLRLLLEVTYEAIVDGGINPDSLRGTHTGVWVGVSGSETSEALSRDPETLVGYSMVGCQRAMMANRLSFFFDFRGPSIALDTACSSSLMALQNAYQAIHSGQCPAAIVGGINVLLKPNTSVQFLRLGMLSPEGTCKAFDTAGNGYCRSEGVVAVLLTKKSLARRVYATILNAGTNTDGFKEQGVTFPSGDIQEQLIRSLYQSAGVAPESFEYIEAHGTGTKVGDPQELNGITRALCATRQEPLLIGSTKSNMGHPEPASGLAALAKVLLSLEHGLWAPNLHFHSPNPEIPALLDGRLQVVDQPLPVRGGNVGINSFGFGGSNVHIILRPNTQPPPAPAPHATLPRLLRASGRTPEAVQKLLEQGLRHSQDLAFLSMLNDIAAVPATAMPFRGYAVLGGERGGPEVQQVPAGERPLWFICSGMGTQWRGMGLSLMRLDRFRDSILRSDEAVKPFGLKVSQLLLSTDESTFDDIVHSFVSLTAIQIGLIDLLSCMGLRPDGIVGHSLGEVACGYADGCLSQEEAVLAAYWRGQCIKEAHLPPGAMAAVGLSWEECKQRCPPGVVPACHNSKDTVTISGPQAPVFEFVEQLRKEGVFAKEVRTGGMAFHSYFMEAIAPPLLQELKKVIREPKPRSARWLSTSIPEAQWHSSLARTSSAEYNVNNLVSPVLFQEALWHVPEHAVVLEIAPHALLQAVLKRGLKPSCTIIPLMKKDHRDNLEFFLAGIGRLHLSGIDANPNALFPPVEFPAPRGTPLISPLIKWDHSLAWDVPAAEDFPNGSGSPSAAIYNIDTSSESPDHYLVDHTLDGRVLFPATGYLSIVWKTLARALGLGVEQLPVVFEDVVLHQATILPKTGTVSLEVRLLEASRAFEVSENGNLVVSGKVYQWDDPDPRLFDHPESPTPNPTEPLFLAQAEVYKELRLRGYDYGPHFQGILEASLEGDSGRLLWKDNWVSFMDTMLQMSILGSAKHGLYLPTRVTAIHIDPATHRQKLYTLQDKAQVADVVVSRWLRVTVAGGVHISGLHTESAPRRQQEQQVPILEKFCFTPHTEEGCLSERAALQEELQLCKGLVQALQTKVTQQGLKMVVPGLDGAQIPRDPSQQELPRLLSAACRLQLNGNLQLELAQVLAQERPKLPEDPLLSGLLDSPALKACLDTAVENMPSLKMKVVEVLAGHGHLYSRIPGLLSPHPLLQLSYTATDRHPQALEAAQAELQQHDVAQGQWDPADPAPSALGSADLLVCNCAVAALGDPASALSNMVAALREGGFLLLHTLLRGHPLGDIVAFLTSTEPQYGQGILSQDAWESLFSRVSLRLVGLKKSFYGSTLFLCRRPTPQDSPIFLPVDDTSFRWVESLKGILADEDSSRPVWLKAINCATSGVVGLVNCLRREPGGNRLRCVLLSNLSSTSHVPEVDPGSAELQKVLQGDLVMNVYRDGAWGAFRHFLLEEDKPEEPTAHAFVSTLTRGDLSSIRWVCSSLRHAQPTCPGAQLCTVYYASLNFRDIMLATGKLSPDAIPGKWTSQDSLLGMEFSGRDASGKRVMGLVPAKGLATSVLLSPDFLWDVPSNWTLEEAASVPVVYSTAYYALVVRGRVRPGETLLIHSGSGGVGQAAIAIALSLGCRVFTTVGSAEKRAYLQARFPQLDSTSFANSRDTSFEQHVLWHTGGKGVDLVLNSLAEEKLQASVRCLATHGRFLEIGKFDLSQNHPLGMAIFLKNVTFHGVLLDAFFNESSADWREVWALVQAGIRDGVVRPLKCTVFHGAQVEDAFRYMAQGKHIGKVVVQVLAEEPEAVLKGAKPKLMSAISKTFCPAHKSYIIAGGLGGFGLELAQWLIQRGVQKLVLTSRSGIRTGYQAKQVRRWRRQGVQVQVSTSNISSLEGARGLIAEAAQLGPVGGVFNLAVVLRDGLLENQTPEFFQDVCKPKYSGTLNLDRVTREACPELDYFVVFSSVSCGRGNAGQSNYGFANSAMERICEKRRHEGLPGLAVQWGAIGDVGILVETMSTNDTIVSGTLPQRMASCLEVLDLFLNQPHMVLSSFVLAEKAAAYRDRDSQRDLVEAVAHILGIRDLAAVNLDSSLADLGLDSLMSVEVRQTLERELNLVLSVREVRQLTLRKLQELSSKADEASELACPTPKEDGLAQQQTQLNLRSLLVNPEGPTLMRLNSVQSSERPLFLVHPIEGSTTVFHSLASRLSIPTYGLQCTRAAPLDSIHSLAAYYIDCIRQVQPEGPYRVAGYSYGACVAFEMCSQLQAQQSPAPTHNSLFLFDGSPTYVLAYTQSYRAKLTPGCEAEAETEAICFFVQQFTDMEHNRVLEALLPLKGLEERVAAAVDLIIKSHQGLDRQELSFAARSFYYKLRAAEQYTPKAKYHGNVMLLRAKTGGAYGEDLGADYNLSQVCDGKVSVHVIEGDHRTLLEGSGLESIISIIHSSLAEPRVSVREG
How it was run: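 After 24 h exposure, cells were trypsinized, washed three times and resuspended in cold PBS. They were sonicated at 4 °C and spun at 12,000 g for 15 min at 4 °C. Supernatant was assayed in 25 mM K-phosphate (pH 7.0) with 0.25 mM EDTA, 0.25 mM DTT, 30 μM Ac-CoA and 350 μM NADPH. Background A340 was read for 60 s, then Mal-CoA was added and FAS-dependent NADPH oxidation read for 60 s more. Mean ± SD, n = 3; ANOVA with Tukey.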

[10] = tested on: intracellular TG content in breast cancer cells (MDA-MB-231, MCF-7); test: triglyceride; type: cell-based, human; conditions: 24 h, p < 0.001
[11] = ref number not given, cited from earlier work

T1 sequence (P12276 2-2512 limits assumed): as the sequence (P12276 2-2512 limits assumed) above

O=C(O[C@@H]1Cc2c(O)cc(O)cc2O[C@@H]1c1cc(O)c(O)c(O)c1)c1cc(O)c(O)c(O)c1 [EGCG, epigallocatechin gallate, reference compound]
IC50 (FASN [1]; read-out: IC50, FASN overall reaction activity, chicken liver FASN, 37 °C): 50.5 ± 0.75 µM | IC50 (FASN [2]): 52 µM

C/C=C/C/C=C/CCC(=O)[C@H]1O[C@H]1C(N)=O [cerulenin]
IC50 (FASN [2]): 89 µM

O=C(CCc1ccc(O)cc1)c1c(O)cc(O)cc1O [phloretin, β-(4-hydroxyphenyl)-2,4,6-trihydroxypropiophenone]
IC50 (FASN [1]): 4.9 ± 0.66 µM | inhibition at 10 µM (FASN [1]; read-out: inhibition of overall FASN activity): 81% | β-ketoacyl reduction activity suppressed [3]: 3.5% | enoyl reduction activity suppressed [4]: 4.8% | AcAc-CoA reaction activity remained [5]: 91.2% | decrease of k obs by preincubation with Mal-CoA or NADPH (FASN [6]; Mal-CoA (10 μM) or NADPH (10 μM) vs no substrate): 5–10% | k obs, FASN inactivation without any substrate (FASN [6]; control, same conditions without substrate): 0.070 min^–1 | k obs, overall reaction activity of FASN (FASN [6]; phloretin 2 mg/mL, incubated at 25 °C): 0.0264 min^–1 | k obs, FASN inactivation with Ac-CoA (FASN [6]; with Ac-CoA (10 μM)): 0.025 min^–1 | k obs, FASN inactivation with Mal-CoA (FASN [6]; with Mal-CoA (10 μM)): 0.067 min^–1 | k obs, FASN inactivation with NADPH (FASN [6]; with NADPH (10 μM)): 0.064 min^–1 | time-dependent inhibition of KR domain (FASN KR domain): no time-dependent inhibition was observed | Ki (FASN [7]; substrate Ac-CoA): 3.46 µM | Ki (FASN [7]; substrate Mal-CoA): 5.69 µM | Inhibitory manner (FASN [7]; substrate Ac-CoA varied, Mal-CoA 10 μM, NADPH 35 μM): Competitive | Inhibitory manner (FASN [7]; substrate Mal-CoA varied, Ac-CoA 3 μM, NADPH 35 μM): Mixed competitive and noncompetitive | Inhibition constant K ii (FASN [7]; substrate Mal-CoA, enzyme–substrate complex): 9.41 µM | Inhibition constant K ii (FASN [7]; substrate NADPH): 1.80 µM | Inhibitory manner (FASN [7]; substrate NADPH varied, Ac-CoA 3 μM, Mal-CoA 10 μM): Uncompetitive | IC50 (MDA-MB-231): 81.4 µM | IC50 (MCF-7): 101 µM | FASN protein content [8]: significantly decreased | lowest concentration with significant inhibition of intracellular FASN activity ([9]; p < 0.01, 24 h, breast cancer cells): 30 µM | inhibition at 90 µM ([9]; read-out: maximal inhibition of intracellular FASN enzymatic activity): > 50% | cellular TG levels [10]: marked concentration-dependent reduction | time of Cmax postdose ([11]; Sprague–Dawley rats, single 100 mg/kg dose): 15 min | Cmax ([11]; oral doses of 200 and 300 mg/kg): < 10 µM | oral bioavailability ([11]; rats, oral and intravenous routes): 8.676%
